Laboratory results as given in publication PMC7709506 (ESMO Open, 2020).

Experiment: Safety and tolerability
Type: in vivo, human
Procedure, shortened: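 Open-label multicentre phase I/IIa trial in adults with advanced or metastatic solid tumours. Part 1 used 3+3 oral capsule escalation at 50–800 mg/day to define DLT and MTD. Part 2 gave tablets. Treatment continued until progression, intolerable AE or study end, with dose decisions by a safety monitoring board. AEs of special interest were monitored. The safety population was all dosed patients, summarised by dose level.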

Cn1cc(-c2ccc3c(c2)ncn3-c2cc(NS(=O)(=O)C3CC3)cc(-c3ccc(F)cc3F)c2)cn1 [ODM-203]
4 (57.1) n (%): AE leading to treatment interruption (capsule 400 mg (n=7))
17 (56.7) n (%): AE leading to discontinuation (capsule 600 mg (n=30))
3 (42.9) n (%): Blood bilirubin increased (capsule 400 mg (n=7)) | Jaundice (capsule 400 mg (n=7))
2 (66.7) n (%): Related AE (capsule 200 mg (n=3))
11 (36.7) n (%): Arthralgia (capsule 600 mg (n=30))
2 (28.6) n (%): Dysgeusia (capsule 400 mg (n=7)) | Hyperbilirubinaemia (capsule 400 mg (n=7)) | Hyperphosphataemia (capsule 400 mg (n=7)) | Palmar-plantar eryrthodysaestesia (capsule 400 mg (n=7))
1 (33.3) n (%): Asthenia (capsule 200 mg (n=3)) | Epistaxis (capsule 200 mg (n=3))
7 (100) n (%): Any AE (capsule 400 mg (n=7)) | Related AE (capsule 400 mg (n=7))
3 (100) n (%): Any AE (capsule 200 mg (n=3))
22 (73.3) n (%): AE leading to treatment interruption (capsule 600 mg (n=30))
8 (26.7) n (%): Alopecia (capsule 600 mg (n=30)) | Asthenia (capsule 600 mg (n=30))
3 (10.0) n (%): Conjugated bilirubin increased (capsule 600 mg (n=30))
2 (6.7) n (%): AE leading to death (capsule 600 mg (n=30))
1 (100) n (%): Related AE (capsule 100 mg (n=1))
0 n (%): Jaundice (capsule 100 mg (n=1)) | Mucosal inflammation (capsule 100 mg (n=1)) | Myalgia (capsule 100 mg (n=1)) | Nasal dryness (capsule 100 mg (n=1)) | Nausea (capsule 100 mg (n=1)) | Onycholysis (capsule 100 mg (n=1)) | Palmar-plantar eryrthodysaestesia (capsule 100 mg (n=1)) | Related SAEs (capsule 100 mg (n=1)) | Stomatitis (capsule 100 mg (n=1)) | Vomiting (capsule 100 mg (n=1)) | Weight decreased (capsule 100 mg (n=1)) | AE leading to death (capsule 200 mg (n=3)) | AE leading to discontinuation (capsule 200 mg (n=3)) | AE leading to dose reduction (capsule 200 mg (n=3)) | AE leading to treatment interruption (capsule 200 mg (n=3)) | Alopecia (capsule 200 mg (n=3)) | Arthralgia (capsule 200 mg (n=3)) | Blood bilirubin increased (capsule 200 mg (n=3)) | Conjugated bilirubin increased (capsule 200 mg (n=3)) | Decreased appetite (capsule 200 mg (n=3)) | Diarrhoea (capsule 200 mg (n=3)) | Dry mouth (capsule 200 mg (n=3)) | Dry skin (capsule 200 mg (n=3)) | Dysgeusia (capsule 200 mg (n=3)) | Fatigue (capsule 200 mg (n=3)) | Hyperbilirubinaemia (capsule 200 mg (n=3)) | Hyperphosphataemia (capsule 200 mg (n=3)) | Hypertension (capsule 200 mg (n=3)) | Jaundice (capsule 200 mg (n=3)) | Mucosal inflammation (capsule 200 mg (n=3)) | Myalgia (capsule 200 mg (n=3)) | Nasal dryness (capsule 200 mg (n=3)) | Nausea (capsule 200 mg (n=3)) | Onycholysis (capsule 200 mg (n=3)) | Palmar-plantar eryrthodysaestesia (capsule 200 mg (n=3)) | Related SAEs (capsule 200 mg (n=3)) | Stomatitis (capsule 200 mg (n=3)) | Vomiting (capsule 200 mg (n=3)) | Weight decreased (capsule 200 mg (n=3)) | AE leading to death (capsule 400 mg (n=7)) | Conjugated bilirubin increased (capsule 400 mg (n=7)) | Dry skin (capsule 400 mg (n=7)) | Hypertension (capsule 400 mg (n=7)) | Nausea (capsule 400 mg (n=7)) | Onycholysis (capsule 400 mg (n=7)) | Related SAEs (capsule 400 mg (n=7))
13 (43.3) n (%): Blood bilirubin increased (capsule 600 mg (n=30))
30 (100) n (%): Any AE (capsule 600 mg (n=30))
1 (3.3) n (%): AE leading to dose reduction (capsule 600 mg (n=30))
1 (14.3) n (%): AE leading to discontinuation (capsule 400 mg (n=7)) | AE leading to dose reduction (capsule 400 mg (n=7)) | Alopecia (capsule 400 mg (n=7)) | Arthralgia (capsule 400 mg (n=7)) | Asthenia (capsule 400 mg (n=7)) | Decreased appetite (capsule 400 mg (n=7)) | Diarrhoea (capsule 400 mg (n=7)) | Dry mouth (capsule 400 mg (n=7)) | Epistaxis (capsule 400 mg (n=7)) | Fatigue (capsule 400 mg (n=7)) | Mucosal inflammation (capsule 400 mg (n=7)) | Myalgia (capsule 400 mg (n=7)) | Nasal dryness (capsule 400 mg (n=7)) | Stomatitis (capsule 400 mg (n=7)) | Vomiting (capsule 400 mg (n=7)) | Weight decreased (capsule 400 mg (n=7))
